The source made the active and inactive calls.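 How the source made its calls, unless noted: active means viability loss from added drug above about 55%, and viability with drug at most 40%, in both replicates (limit read from the data, passing the limit was not always enough); inconclusive means both conditions met in only one replicate; inactive means neither replicate meets both conditions.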
How the values were obtained:
[1] = HUVEC growth inhibition – cell-based, human, primary screen (AID 575;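 active means viability at or below 30% in both replicate assays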;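 further: 100% = median of untreated cell wells with 0.1% DMSO on each plate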); settings: HUVEC proliferation, CellTiter-Glo luminescence, 72 h; at 10 µM; stronger effect = lower value
Summary of the method: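 System – primary HUVEC, no more than 12 passages · Medium – Low-serum (2% FBS) EBM, supplemented · Times – 72 h exposure, 37 °C, 5% CO2, 30 min RT equilibration · Measured by – luminescent ATP assay · Read-out – % viability relative to median vehicle-well signal on each plate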

[2] = growth inhibitors of H69AR lung tumor, primary screen, human, duplicate replicates (AID 580;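 active means viability at or under a set limit in both replicates, limit being median viability minus 3 SD, cut at about 48% in these data, passing the limit was not always enough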;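 further: 100% = mean luminescence of untreated wells and 0% = no signal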); settings: H69AR lung tumor cells viability, ATP luminescence, 72 h; at 10 µM; stronger effect = lower value
[3] = reversal of MRP1-mediated doxorubicin resistance, pilot screen, H69AR cells, doxorubicin co-treatment (AID 601); settings: CellTiter-Glo, 72 h, at 10 µM; for differential viability (reversal): stronger effect = higher value
[4] = 384-well plate pilot, post-Golgi transport modulator project, inhibition of yeast transport mutant growth (AID 636; in the data active means inhibition above about 31%); settings: absorbance 615 nm, about 18 h, stronger effect = higher value
[5] = growth suppression of yeast trafficking mutant, preliminary HTS, modulators of trafficking downstream of Golgi apparatus project, 1536-format plate, OD 615 nm (AID 637; in the data active means inhibition above about 30%); settings: yeast transport mutant growth, absorbance 615 nm, 18 h; stronger effect = higher value
[6] = H69AR cells + 2 uM doxorubicin, measured here: viability with 2 uM doxorubicin, stronger effect = lower value
[7] = H69AR cells, compound alone cytotoxicity

Row | SMILES | viability [1] | viability [2] | differential viability (reversal) ([3]; H69AR cells + 2 uM doxorubicin) | viability [3, 6] [%] | viability [3, 7] [%] | inhibition [4] | inhibition [5]
1 | COc1cc2c(cc1OC)CN(Cc1nc3ccsc3c(=O)[nH]1)CC2 | 99.5% (inactive) | 92.2% (inactive) | 7.59% (inactive) | 84.6 | 92.2 | -2.73% (inactive) | 3.17% (inactive)
2 | COc1ccc(Cn2nnnc2C(c2ccncc2)N2CCOCC2)cc1 (stereo not given) | 90.4% (inactive) | 94.7% (inactive) | 3.26% (inactive) | 91.4 | 94.7 | 0.78% (inactive) | 0.95% (inactive)
3 | COc1cc(C2C3=C(CC(C)(C)CC3=O)Nc3c2c(=O)[nH]c(=O)n3Cc2ccccc2)ccc1O (stereo not given) | 83.3% (inactive) | 93.7% (inactive) | 4.23% (inactive) | 89.5 | 93.7 | 0.26% (inactive) | 3.33% (inactive)
4 | CCC(=O)N1CCc2cc(Br)cc(S(=O)(=O)C3(C(=O)OC)CC3)c21 | 102% (inactive) | 90.8% (inactive) | 8.17% (inactive) | 82.6 | 90.8 | -1.82% (inactive) | 0.79% (inactive)
5 | CCC(=O)Nc1ccc(NC(=O)CSc2nnnn2C(C)C)cc1 | 111% (inactive) | 93% (inactive) | 3.14% (inactive) | 89.8 | 93 | -3.82% (inactive) | 4.13% (inactive)
6 | O=C1c2ccccc2NC(c2ccco2)N1O (stereo not given) | 97.2% (inactive) | 96.5% (inactive) | 9.15% (inactive) | 87.3 | 96.5 | -3.38% (inactive) | 0.32% (inactive)
7 | Oc1cccc2ccc(Nc3ccccn3)nc12 | 2.4% (active) | 1.99% (active) | 0.495% (inactive) | 1.5 | 1.99 | -4.16% (inactive) | 2.22% (inactive)
8 | CCCn1c(SCC(=O)Nc2ccccc2C(=O)OC)nc2c1c(=O)n(C)c(=O)n2C | 94.9% (inactive) | 84.5% (inactive) | 2.33% (inactive) | 82.2 | 84.5 | -7.47% (inactive) | 3.02% (inactive)
9 | COC(=O)c1[nH]c(C)c(/C(O)=C2\C(=O)C(=O)N(CCCN3CCOCC3)C2c2ccccn2)c1C (stereo not given) | 109% (inactive) | 104% (inactive) | 7.94% (inactive) | 96.1 | 104 | -0.53% (inactive) | -4.6% (inactive)
10 | CCCc1cc(=O)[nH]c(/N=C(\N)Nc2ccccc2)n1 | 80.8% (inactive) | 82.4% (inactive) | -13.9% (inactive) | 96.3 | 82.4 | -0.13% (inactive) | 3.49% (inactive)
11 | CCOC(=O)CSC1=Nc2ccccc2C2=NC(CC(=O)NCc3cccs3)C(=O)N12 (stereo not given) | 81.9% (inactive) | 91.7% (inactive) | 5.7% (inactive) | 86 | 91.7 | -6.75% (inactive) | -5.56% (inactive)
12 | COc1cc(NC(=O)Cc2ccccc2OC)cc(OC)c1 | 96.9% (inactive) | 95.7% (inactive) | 3.67% (inactive) | 92 | 95.7 | 0.27% (inactive) | -6.67% (inactive)
13 | Cc1ccc(OCc2nnc(SCC(=O)N3CCOCC3)n2C)cc1 | 102% (inactive) | 106% (inactive) | 17.4% (inactive) | 88.5 | 106 | -0.93% (inactive) | -6.35% (inactive)
14 | COCC(=O)N(Cc1ccccc1)c1ccccn1 | 83.3% (inactive) | 90.1% (inactive) | -1.27% (inactive) | 91.3 | 90.1 | -5.32% (inactive) | 9.37% (inactive)
15 | O=C(CCSc1nc(-c2ccco2)cc(C(F)(F)F)n1)NCCc1ccccc1 | 80.7% (inactive) | 79% (inactive) | -15.4% (inactive) | 94.4 | 79 | -4.53% (inactive) | 1.11% (inactive)
16 | CCS(=O)(=O)N1CCCC(C(=O)NCCc2ccc(OC)c(OC)c2)C1 (stereo not given) | 101% (inactive) | 104% (inactive) | 9.14% (inactive) | 94.5 | 104 | 1.07% (inactive) | -0.95% (inactive)
17 | COc1ccccc1CC(=O)NCc1ccc2c(c1)OCO2 | 106% (inactive) | 93.5% (inactive) | 9.18% (inactive) | 84.3 | 93.5 | -7.2% (inactive) | 6.19% (inactive)
18 | N#Cc1c(-c2ccccc2)nc(N2CCCCCC2)[nH]c1=O | 91.5% (inactive) | 88.2% (inactive) | -3.53% (inactive) | 91.7 | 88.2 | -4.8% (inactive) | -3.02% (inactive)
19 | COc1ccc(Cc2nc3ccc(S(N)(=O)=O)cc3[nH]2)cc1OC | 106% (inactive) | 99.9% (inactive) | 14.6% (inactive) | 85.4 | 99.9 | -2.86% (inactive) | 0.63% (inactive)
20 | O=c1c2ccccc2c(C=Nc2ccc(Cl)cn2)c(O)n1-c1cc(Cl)ccc1N1CCOCC1 | 91.7% (inactive) | 89.1% (inactive) | 7.31% (inactive) | 81.8 | 89.1 | -0.65% (inactive) | -3.49% (inactive)

Row | SMILES | viability [1] | viability [2] | differential viability (reversal) ([3]; H69AR cells + 2 uM doxorubicin) | viability [3, 6] [%] | viability [3, 7] [%] | inhibition [4] | inhibition [5]
21 | CCn1c(C)nc2cc(C(=O)OC(C(F)(F)C(F)F)C(F)(F)C(F)F)ccc21 | 58.4% (inactive) | 79.2% (inactive) | 0.115% (inactive) | 79.1 | 79.2 | -2.47% (inactive) | 3.97% (inactive)
22 | CCOCCCNC(=O)C1CCN(S(=O)(=O)c2c(C)noc2/C=C\c2ccc(OC)cc2)CC1 | 99.5% (inactive) | 101% (inactive) | -0.205% (inactive) | 101 | 101 | 4.13% (inactive) | -3.65% (inactive)
23 | COc1ccc(S(=O)(=O)NC(CC(=O)NCc2ccco2)c2ccco2)cc1 (stereo not given) | 99.7% (inactive) | 103% (inactive) | 22.1% (inactive) | 81.3 | 103 | -2.08% (inactive) | 4.29% (inactive)
24 | Cc1cc(NC(=O)c2cc(-c3ccco3)on2)n(-c2ccccc2)n1 | 80.7% (inactive) | 106% (inactive) | 13% (inactive) | 92.6 | 106 | -2.5% (inactive) | 1.9% (inactive)
25 | O=C(c1ccco1)N1CCN(CC(=O)N(C2CCCCC2)C2CCS(=O)(=O)C2)CC1 (stereo not given) | 94% (inactive) | 93.5% (inactive) | -4.1% (inactive) | 97.6 | 93.5 | -4.81% (inactive) | -3.17% (inactive)
26 | O=C(c1ccc2c(c1)OCO2)N1CCNc2ccccc2C1 | 90.4% (inactive) | 99.6% (inactive) | 11.9% (inactive) | 87.7 | 99.6 | 0.65% (inactive) | 3.17% (inactive)
27 | CS(=O)(=O)N1CCC(C(=O)NCCC2=CCCCC2)CC1 | 99.7% (inactive) | 99.9% (inactive) | 20.4% (inactive) | 79.6 | 99.9 | -5.73% (inactive) | -1.11% (inactive)
28 | O=C(Cc1cccs1)NCc1ccc(F)cc1 | 98% (inactive) | 99.6% (inactive) | 5.21% (inactive) | 94.4 | 99.6 | -3.6% (inactive) | 3.33% (inactive)
29 | Cc1ccc(O)c(C(=O)c2cc(C#N)c(=O)n(CC3CCCO3)c2)c1 (stereo not given) | 93.2% (inactive) | 89.7% (inactive) | -2.82% (inactive) | 92.6 | 89.7 | -1.3% (inactive) | 0.16% (inactive)
30 | CC(=O)CC(=O)Nc1ccccc1NC(C)=O | 105% (inactive) | 101% (inactive) | 8.12% (inactive) | 93.2 | 101 | -2.86% (inactive) | 1.43% (inactive)
31 | COC(=O)c1cc(-c2c(C)nn(-c3ccccc3)c2C)n[nH]1 | 97.8% (inactive) | 101% (inactive) | -2.79% (inactive) | 104 | 101 | -2.63% (inactive) | -4.76% (inactive)
32 | O=C(c1cnn2c1NC(c1ccco1)CC2C(F)(F)F)N1CCN(c2cccc(Cl)c2)CC1 (stereo not given) | 48.7% (inactive) | 9.38% (active) | -61.4% (inactive) | 70.8 | 9.38 | -6% (inactive) | -2.22% (inactive)
33 | COC(=O)c1c(NC(=O)C2CC=CCC2C(=O)O)sc(C(N)=O)c1C (stereo not given) | 75.4% (inactive) | 98.2% (inactive) | 4.23% (inactive) | 94 | 98.2 | -7.76% (inactive) | -6.03% (inactive)
34 | O=C(O)C1CSC2c3ccccc3C(=O)N12 (stereo not given) | 104% (inactive) | 103% (inactive) | 15.4% (inactive) | 87.6 | 103 | -1.04% (inactive) | 3.81% (inactive)
35 | CCC(=O)c1ccc(OCC(=O)N2CCc3cc(OC)c(OC)cc3C2)cc1 | 101% (inactive) | 82.9% (inactive) | -11.2% (inactive) | 94.1 | 82.9 | -2.34% (inactive) | -4.6% (inactive)
36 | COc1cc2c(cc1NCc1ccccn1)oc1ccccc12 | 78% (inactive) | 83.8% (inactive) | -10.3% (inactive) | 94.1 | 83.8 | -4.13% (inactive) | 5.08% (inactive)
37 | COc1ccc(N2CCN(c3oc(COc4ccccc4)nc3C#N)CC2)cc1 | 84.1% (inactive) | 101% (inactive) | -2.02% (inactive) | 103 | 101 | -5.19% (inactive) | 0.95% (inactive)
38 | O=C(c1ccc(-c2ccccc2)cc1)N1CCC(C(=O)N2CCCC2)CC1 | 97.3% (inactive) | 104% (inactive) | 12.4% (inactive) | 91.4 | 104 | -6.67% (inactive) | 5.71% (inactive)
39 | Cc1ccccc1Cn1nc(C)c(NC(=O)c2noc3c2CCCC3)c1C | 75.7% (inactive) | 97.3% (inactive) | 2.39% (inactive) | 95 | 97.3 | -3.12% (inactive) | -10.3% (inactive)
40 | CN(C)C(=O)C12CCC(C)(c3nc4ccccc4nc31)C2(C)C (stereo not given) | 105% (inactive) | 88.8% (inactive) | 2.95% (inactive) | 85.8 | 88.8 | 3.03% (inactive) | -4.6% (inactive)
